From the EternaBench riboswitch data

System: MS2 coat protein
Experiment: apparent Kd, MS2 coat protein; higher = weaker binding; RNA-MaP array; FMN 200 µM where present
In short: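 Binding was read on Illumina sequencing-chip clusters where stalled E. coli RNA polymerase had transcribed each design. A titration of SNAP-549-labelled MS2 coat protein began at 0.7 or 1.5 nM and doubled to 3 µM, once without ligand and once with constant ligand, in 100 mM Tris-HCl pH 7.5, 80 mM KCl, 4 mM MgCl2, BSA, DTT, yeast tRNA and Tween-20. The apparent Kd is the median of filtered per-cluster binding-curve fits, based on green signal normalised to red-channel RNA signal and control-cluster median Fmax.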

[1] = designed as: ON switch for flavin mononucleotide, no ligand
[2] = ligand present: flavin mononucleotide, designed as: ON switch for flavin mononucleotide
[3] = designed as: OFF switch for flavin mononucleotide, no ligand
[4] = ligand present: flavin mononucleotide, designed as: OFF switch for flavin mononucleotide

| Sequence | apparent Kd [1] [nM] | apparent Kd [2] [nM] | apparent Kd [3] [nM] | apparent Kd [4] [nM] |
| --- | --- | --- | --- | --- |
| GCGUAUAUAUUAUUUAUUUAACAGUCAGAAGGUGAGAAGACGACAUGAGGAUCACCCAUGUUAUUCAAGGAUAUGAUAAUGCGC | 27.5 | 13.3 | – | – |
| CGUGACGACAUAGGAUAUUGUUACAUGAGGAUCACCCAUGUCAACCAUUUAUCUCAAAUUGUUGACAAGAAGGAUGUGGUCACG | 32.6 | 11.6 | – | – |
| GCUACAUAUUUUAAGUUUGAUUAUCUAGAAGGUAGAUACAUGAGGAUCACCCAUGUUUAGAGUUCUAAGGAUAUAGUUUGUAGC | 6.12 | 5.91 | – | – |
| GCCAUCGCAUGAGGAUAUGCUCCGGUUUCCGGAGCAGAAGGCAUGUCACAAGACAUGAGGAUCACCCAUGUAGUUAAGAUGGCA | 185 | 8.88 | – | – |
| ACAUCGUGAGACAUGAGGAUCACCCAUGUGUGAUAGUGGGCACAGGAUAUCCAGAUCUGGAAUCUGGAGAAGGGUGAUCGUUAA | 47 | 149 | – | – |
| GGAUUGAAUGAGGAUAUCGUAUCGGGUACGAUGCGAGAAGGCAUGACAUGAGGAUCACCCAUGUAGUGUGGGUU | – | – | 415 | 685 |
| UAAUAAAGUGUGAGGAUAUGCUGGUCCUUGGAUCAGCAGAAGGCACAUGAGGAUCACCCAUGUAAUAUAUAAAU | – | – | 97.2 | 292 |
| AUGGUGACGUAGAAGGGUGACAUGAGGAUCACCCAUGUGCCGAUAUUUCUCGAGAUAUGUCGGCCACAGGAUAUACGUACCAUC | 39.3 | 83.3 | – | – |
| CAGCGUACCAGAGGAUAUGAUUGUGGGUAAAGAGCGCUUAGGUGGCUACAUGAGGAUCACCCAUGUCAGAAGGCUGGAGUUCAA | – | – | 279 | 129 |
| UUGUAGUACGUAGGAUAUCAUUGAGGGUCACCCUGAGAAGGACGUGAGGACAUGAGGAUCACCCAUGUGGAUCACCCAUGUCAU | – | – | 282 | 549 |
| GAUAAACAUGAGGAUCACCCAUGUGUGAAUAUGGGAGGAUAUACGUGGACCGUAGUCCGCGUAGAAGGCCUAAUUG | 225 | 40.4 | – | – |
| UUGAAGAAUUAAGGAUAUUGAUUACAUAUGUUAAACAUGAGGAUCACCCAUGUGGGUUGCGGUAUCGAGAAGGUAAAUUAAUAG | 115 | 107 | – | – |
| UCUUUACAUGAGGAUCACCCAUGUGAGGAUAUGGAUUCGCUGGCCGUAGCCAGUGGAUCCAGAAGGCGCAUGAU | – | – | 26.6 | 48 |
| UUUGUUUUGGUAGGAUAUACUUUUAAUUUCUCUUUCCUUACAUGAGGAUCACCCAUGUUUACAUUGUAGAAGGACCACUUUGUU | – | – | 21.8 | 19.2 |
| AUACACUUAGUGAGGAUAUCGUUUUCUUUACGGAUCGAGAAGGCACAUGAGGAUCACCCAUGUUUGACGUGAAU | – | – | 21.4 | 68.9 |
| AGAAACUACGAGAAGGACAUAUGGUUCUUCAGAUACAUGAGGAUCACCCAUGUAGGAUAUCGUAGUUUCAGGAUCGUGAGAUCA | – | – | 6.51 | 9.68 |
| GCGUGACAUGAGGAUCACCCAUGUACUCGAGAAAUCGAGUGUAGAAGGGUGACCGGUCGUUUGGCACAGGAUAUACACGCUGUG | 27.3 | 16.3 | – | – |
| AUGUAUCACACAGGAUAUACAUGAGGAUCACCCAUGUGUCCUCCGUAAUUGACACCAAUUACGCUGUAGAAGGGUGUGAUACAU | – | – | 274 | 204 |
| ACAUGAGGAUCACCCAUGUGAACAUAGGAUAUUGGUGAUCAGGCGUGUUAUACAGGAUAGGUCUGCGAGAAGGGUGCACGUUGC | 540 | 146 | – | – |
| CAGGUAGACUGAGGAUAUACAGACCUAGUCUAUCUAGGUCAAGUCCUUACAUGAGGAUCACCCAUGUAGAAGGCAGUCUGCCUG | – | – | 19.5 | 52.7 |
| AAAACACAUGAGGAUCACCCAUGUAUCUGGACCAUAGGAUAUCCGCGCCCAAUAAGGUGUGGAGAAGGGUGAGCCC | 158 | 181 | – | – |
| AUUAUUAAGGUAGGAUAUAGUAUAAUAAUUAAAUUAGAAGGAUCUCACAUGAGGAUCACCCAUGUAAGAGGAUCACCCAUGUAU | – | – | 10.3 | 10.4 |
| UAAUGUGACAUGAGGAUCACCCAUGUAGACAUGGGAAGGUCGUAGGAUAUGCUGAUGAUUUUUUUGCAGAAGGACGUCAAGGAG | 268 | 138 | – | – |
| UUGCCACAUGAGGAUCACCCAUGUGAGGAUAUGGCCUGUUUGGCGUGAGCUGGUUCUGUCAGAAGGCGCGUGGG | – | – | 45.9 | 51.3 |
| UGACCCAUGACAUGAGAUGACAUGAGGAUCACCCAUGUGUACAAGGAUAUGUUGGUCGACGAUCGGCAGAAGGUGUAAUGGGAU | – | – | 56.6 | 282 |
| GGUGCAUAUGAGAAGGUGAUCAUGAAACAUGAUCGAGGAUAUCAUGUAAACAUGAGGAUCACCCAUGUAUGGGAAUAUUGCACC | 46.2 | 117 | – | – |
| ACUAUACGAGGAUAUGCUGUCAGUACUCAGAGGUUAAUGUGACAUGAGGAUCACCCAUGUAGAAGGCGUUUACU | – | – | 34.2 | 23.8 |
| UUGAAGCUCACAGGAUAUCAGUAUGCACGAUCUAGCGCAUUAAUGAACUGCUGAGAAGGGUGAGACAUGAGGAUCACCCAUGUA | 593 | 209 | – | – |

| Sequence | apparent Kd [1] [nM] | apparent Kd [2] [nM] | apparent Kd [3] [nM] | apparent Kd [4] [nM] |
| --- | --- | --- | --- | --- |
| UCGCUGCGAGGAUAUACAUGAGGAUCACCCAUGUACGGGUCCGGGUCUUUGUCGAUUGGUAGAAGGCGCAGUGA | – | – | 61.1 | 397 |
| CAGCCCUGAGGAUAUCCCUACUUGUACAUGAGGAUCACCCAUGUUCUCCUCCGGGCUUCGGGAGAAGGCAGGUCUC | – | – | 15.9 | 15.5 |
| UUGGACGUCGUAGGAUAUGUAGGAUAUUCCUACAUGAGGAUCACCCAUGUUGAUAUGGAAGAAGGACAGAAGGACGAUGUCCAU | 31.8 | 4.64 | – | – |
| CAGGUAGACUGAGGAUAUACAAUAAGACCUAGUCUAUCUAGGUCACUCACAUGAGGAUCACCCAUGUAGAAGGCAGUCUGCCUG | – | – | 21.8 | 79.7 |
| CGCUGUCAUGCAGGAUAUGCAUUGGAUUACAAUGCAGAAGGGCGAUUACAUGAGGAUCACCCAUGUGUAGACAGUGAAGAAGAC | 167 | 11.9 | – | – |
| UAUUCUAGAUAGGAUAUACUUUAUUUUUUUUUCGUAGAAGGAUCUACAUGAGGAUCACCCAUGUUAACAGCAGU | – | – | 55.5 | 50.8 |
| GGAUAGGACAGAGGAUAUACGUGCUAGAGAUACUAGCAACAUUUCCUCACAUGAGGAUCACCCAUGUAGAAGGCUGUCCUAUCG | – | – | 8.16 | 190 |
| CUGAGGUAAGGAUAUAGGAGAGAAGAUAAGGUAUGAGAGUUCUAGAAGGUACAUGAGGAUCACCCAUGUUAGGG | – | – | 477 | 235 |
| AAAUAAAAUAUAGGAUAUGGAAACAUGAGGAUCACCCAUGUAUGAUAAGAUAAAUAAUGAUAUAGCCAGAAGGAUACAAUAUAA | 31 | 38.3 | – | – |
| AUCAGCUCGUCAGGAUAUACGUCGCUGCGUCAGCAGUGUGGUAAGAUCACAUGAGGAUCACCCAUGUAGAAGGGACGAGCUGAU | – | – | 19.3 | 374 |
| GCCGGAUUUGUGAGGAUAUACCUAUGGAUACAUAGGUAGAAGGCACAUGAGGAUCACCCAUGUACCUCACCGGC | – | – | 16.7 | 69.2 |
| UGAAAUCAUGUAGGAUAUGCAUGGCGAAGCUACGCAGAAGGACAUGAGGAUCACCCAUGUUAUAGCUACCCAGUUCGGUGGCAG | – | – | 46.2 | 174 |
| CCAGAUAUGUGAGGAUAUAGAGUGGAAUACACUCUAGAAGGUAUGUGAGAACAUGAGGAUCACCCAUGUCAUUGAUUAUCUGGA | 24.7 | 24.6 | – | – |
| UCGUGAAGGACAGGAUAUGGACAUGAGGAUCACCCAUGUACAUGGGAUUAUAUACUGAAUUUAUACUAGAAGGGUUACAUAAAU | – | – | 31.7 | 19.8 |
| CUCUACAUAGGAUAUACAUGAGGAUCACCCAUGUAUGUUUCGACAUGCGUUUACCUCGGUAGAAGGAUGUAGUA | – | – | 68.2 | 185 |
| GGUGGUACAGAGAAGGCGCCGCAGCUCUUCCUCCCAUCCCAACGACAUGAGGAUCACCCAUGUAGCGAGGAUAUCUGUGCCAUC | – | – | 7.05 | 22.5 |
| GGGUACAUCGGAGGAUAUCAUGUAAAUACAUGAGGAUCACCCAUGUCGAUGGAGAUAUCGGAGAUUGAGAAGGCCGAUGUACCG | 102 | 9.9 | – | – |
| UGUACAUUAUUAAGUAAUUAGGCGAAGGAUAUAUAACAUGAGGAUCACCCAUGUACUAAAUUGAAGUAGAAGGUUGAGCAUUUC | 16.2 | 13.7 | – | – |
| CCGGAUUAGGAGGAUAUAGGAGUCGAUAGACACCUAGAAGGCCUAACAUGAGGAUCACCCAUGUGUCCUACCGG | – | – | 21.9 | 90.8 |
| CGUGCGUCGACAGGAUAUACAGAUUGGCUCCGGUACAUGAGGAUCACCCAUGUAGAAGGGUCACGCACGGAUAGUUCGAUAUUA | – | – | 9.36 | 43.1 |
| UGAACGUUAGGAUAUACAUGAGGAUCACCCAUGUGUUAUGAGCAAUCAUCGAUAUGUUGUAGAAGGAACGCGCG | – | – | 24.9 | 26.3 |
| AACGCACGAGAUGGCUGGGAUACUAAGGAUAUGACAUGAGGAUCACCCAUGUACGCGAUCCAUGGUCAGAAGGUAGUAAUUCGC | – | – | 37 | 91.2 |
| AUUCUGCUCGCAGGAUAUCAGGAAAUGUUGAUCUUCUGUAUCUCCUACAUGAGGAUCACCCAUGUUGAGAAGGGCGAUGGCAAU | – | – | 65.7 | 400 |
| AUGUUACAUGAGGAUCACCCAUGUGAGGAUAUGUGUACUGGUAAAAAAGUGUUUGGCCACAGAAGGCAUUUGGA | – | – | 29.1 | 31.2 |
| CCCUCACAUGAGGAUCACCCAUGUCAGGAUAUCUAGUCAGACAGUGUAGCACUAAUGAAGAGAAGGGACGUAUG | – | – | 25.6 | 26.8 |
| ACGUUUUAUGCAGGAUAUUGAAAUAUAUUUAAACAAGAAGGGCAAUACAUGAGGAUCACCCAUGUCAGCAUGGUAUUUAAGUUC | – | – | 43.9 | 45.4 |
| AAAUUUAACGAAGGAUAUACAAACAUGAGGAUCACCCAUGUGUGUUUCGUGUUACUGAAAUUCGGGUAGAAGGUCGUAUACAUA | – | – | 23.4 | 18.1 |
